Reference: ChEMBL document CHEMBL2439991, “Restraining the flexibility of the central linker in terameprocol results in constrained analogs with improved growth inhibitory activity” (Bioorg Med Chem Lett, 2013)

Tests used:
T47D = test: Cytotoxicity against human T47D cells after 72 hrs by MTT assay; assay type: functional
In short: (§1)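 MTT redox read-out; absorbance taken at 0 h (T0) and after 72 h exposure, with untreated cells as control (C). GI50 solved from (T − T0)/(C − T0) = 50%, i.e. viability halved relative to untreated after correction for time-zero cell count.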

T98G = test: Cytotoxicity against human T98G cells after 72 hrs by MTT assay; assay type: functional; in short: as §1
[1] = Cytotoxicity against human U87 cells after 72 hrs by MTT assay; assay type: functional, U-87MG ATCC; conditions: U-87 MG; in short: as §1
BXPC-3 = test: Cytotoxicity against human BxPC3 cells after 72 hrs by MTT assay; assay type: functional; conditions: BXPC-3, 72 h; in short: as §1
786-0 = test: Cytotoxicity against human 786-0 cells after 72 hrs by MTT assay; assay type: functional; conditions: 786-0, 72 h; in short: as §1
HeLa = test: Cytotoxicity against human HeLa cells after 72 hrs by MTT assay; assay type: functional; in short: as §1
NCI-H69 [2] = test: Cytotoxicity against human H69 cells; assay type: functional, cell-based
NCI-H69 [3] = test: Ratio of NDGA IC50 to compound IC50 for human H69 cells; assay type: functional

SMILES | GI50 (T47D) | GI50 (T98G) | GI50 [1] | GI50 (BXPC-3) | GI50 (786-0) | GI50 (HeLa) | IC50 (NCI-H69 [2]) | Ratio IC50 (NCI-H69 [3])
COc1ccc(S(=O)(=O)N2CCc3cc(OC)c(OC)cc3C2)cc1OC | > 50 µM | > 50 µM | > 50 µM | > 50 µM | > 50 µM | > 50 µM | – | –
COc1ccc(CCNC(=O)Cc2ccc(OC)c(OC)c2)cc1OC | > 100 µM | > 100 µM | > 100 µM | > 100 µM | > 100 µM | > 100 µM | – | –
COc1ccc(CNS(=O)(=O)c2ccc(OC)c(OC)c2)cc1OC | > 100 µM | > 100 µM | > 100 µM | > 100 µM | > 100 µM | > 100 µM | – | –
COc1ccc(NS(=O)(=O)c2ccc(OC)c(OC)c2)cc1OC | > 100 µM | > 100 µM | > 100 µM | > 100 µM | > 100 µM | > 100 µM | – | –
COc1ccc(C2=NCCc3cc(OC)c(OC)cc32)cc1OC | > 100 µM | > 100 µM | > 100 µM | > 100 µM | > 100 µM | 79.3 µM | – | –
COc1ccc(CNC(=O)Nc2ccc(OC)c(OC)c2)cc1OC | > 100 µM | > 100 µM | > 100 µM | > 100 µM | > 100 µM | > 100 µM | – | –
COc1ccc(CNC(=O)Cc2ccc(OC)c(OC)c2)cc1OC | > 100 µM | > 100 µM | > 100 µM | > 100 µM | > 100 µM | > 100 µM | – | –
COc1ccc(C[C@@H](C)[C@@H](C)Cc2ccc(OC)c(OC)c2)cc1OC [TERAMEPROCOL] | 5.36 µM | > 50 µM | > 50 µM | 17.1 µM | 4.54 µM | > 50 µM | – | –
COc1ccc(CNC(=O)NCc2ccc(OC)c(OC)c2)cc1OC | > 100 µM | > 100 µM | > 100 µM | > 100 µM | > 100 µM | > 100 µM | – | –
COc1ccc(/C=C/C(=O)NCc2ccc(OC)c(OC)c2)cc1OC | > 100 µM | 70.3 µM | 57.1 µM | > 75 µM | 68.4 µM | > 75 µM | – | –
COc1ccc(NC(=O)Nc2ccc(OC)c(OC)c2)cc1OC | > 50 µM | > 50 µM | > 50 µM | > 50 µM | > 50 µM | > 50 µM | – | –
COc1ccc([C@H]2O[C@H](c3ccc(OC)c(OC)c3)[C@@H](C)[C@H]2C)cc1OC [GANSCHISANDRINE] | 4.4 µM | 58.3 µM | > 75 µM | 17.2 µM | > 75 µM | > 75 µM | – | –
COc1ccc(NC(=O)c2ccc(OC)c(OC)c2)cc1OC | > 100 µM | > 100 µM | > 100 µM | > 100 µM | > 100 µM | > 100 µM | – | –
COc1ccc(CN2CCc3cc(OC)c(OC)cc3C2)cc1OC | 45.4 µM | > 100 µM | > 100 µM | > 100 µM | > 100 µM | 55.9 µM | – | –
COc1ccc(C(=O)N2CCc3cc(OC)c(OC)cc3C2)cc1OC | 11.9 µM | 10.1 µM | 20.6 µM | 13.6 µM | 24.1 µM | 8.23 µM | – | –
COc1ccc(/C=C2/CCc3cc(OC)c(OC)cc32)cc1OC (mixture of isomers) | 4.24 µM | > 25 µM | > 25 µM | 8.1 µM | 5.5 µM | > 25 µM | – | –
COc1ccc(CCNS(=O)(=O)c2ccc(OC)c(OC)c2)cc1OC | > 100 µM | > 100 µM | > 100 µM | > 100 µM | > 100 µM | > 100 µM | – | –
COc1ccc(CC(=O)Nc2ccc(OC)c(OC)c2)cc1OC | > 100 µM | > 100 µM | > 100 µM | > 100 µM | > 100 µM | > 100 µM | – | –
COc1ccc(/C=C/C=C/c2ccc(OC)c(OC)c2)cc1OC | > 100 µM | > 100 µM | > 100 µM | 3.41 µM | 2.67 µM | > 100 µM | – | –
COc1ccc(C(=O)C2=NCCc3cc(OC)c(OC)cc32)cc1OC | 16.1 µM | > 100 µM | > 100 µM | 26.3 µM | > 100 µM | 16.9 µM | – | –
COc1ccc(C2NCCc3cc(OC)c(OC)cc32)cc1OC (stereo not drawn) | > 100 µM | > 100 µM | > 100 µM | > 100 µM | > 100 µM | 57.6 µM | – | –
COc1ccc(CC(=O)N2CCc3cc(OC)c(OC)cc3C2)cc1OC | > 100 µM | > 100 µM | > 100 µM | > 100 µM | > 100 µM | > 100 µM | – | –
COc1ccc(/C=C/C(=O)Nc2ccc(OC)c(OC)c2)cc1OC | > 50 µM | > 50 µM | > 50 µM | > 50 µM | > 50 µM | > 50 µM | – | –
Oc1ccc(CCCCc2ccc(O)c(O)c2)cc1O | – | – | – | – | – | – | 0.3 µM | 10
COc1ccc(CNC(=O)c2ccc(OC)c(OC)c2)cc1OC | > 100 µM | > 100 µM | > 100 µM | > 100 µM | > 100 µM | > 100 µM | – | –
CC(Cc1ccc(O)c(O)c1)C(C)Cc1ccc(O)c(O)c1 (stereo not drawn) [NORDIHYDROGUAIARETIC ACID] | – | – | – | – | – | – | 4.4 µM | –
COc1ccc(CCNC(=O)c2ccc(OC)c(OC)c2)cc1OC | > 100 µM | > 100 µM | > 100 µM | > 100 µM | > 100 µM | > 100 µM | – | –
